Published values from different studies.
Compare with care: the assays were run in different laboratories.
Target: Cyclin-dependent kinase 11A (CDK11A, Homo sapiens, UniProt Q9UQ88)
One construct used (Q9UQ88 1-783): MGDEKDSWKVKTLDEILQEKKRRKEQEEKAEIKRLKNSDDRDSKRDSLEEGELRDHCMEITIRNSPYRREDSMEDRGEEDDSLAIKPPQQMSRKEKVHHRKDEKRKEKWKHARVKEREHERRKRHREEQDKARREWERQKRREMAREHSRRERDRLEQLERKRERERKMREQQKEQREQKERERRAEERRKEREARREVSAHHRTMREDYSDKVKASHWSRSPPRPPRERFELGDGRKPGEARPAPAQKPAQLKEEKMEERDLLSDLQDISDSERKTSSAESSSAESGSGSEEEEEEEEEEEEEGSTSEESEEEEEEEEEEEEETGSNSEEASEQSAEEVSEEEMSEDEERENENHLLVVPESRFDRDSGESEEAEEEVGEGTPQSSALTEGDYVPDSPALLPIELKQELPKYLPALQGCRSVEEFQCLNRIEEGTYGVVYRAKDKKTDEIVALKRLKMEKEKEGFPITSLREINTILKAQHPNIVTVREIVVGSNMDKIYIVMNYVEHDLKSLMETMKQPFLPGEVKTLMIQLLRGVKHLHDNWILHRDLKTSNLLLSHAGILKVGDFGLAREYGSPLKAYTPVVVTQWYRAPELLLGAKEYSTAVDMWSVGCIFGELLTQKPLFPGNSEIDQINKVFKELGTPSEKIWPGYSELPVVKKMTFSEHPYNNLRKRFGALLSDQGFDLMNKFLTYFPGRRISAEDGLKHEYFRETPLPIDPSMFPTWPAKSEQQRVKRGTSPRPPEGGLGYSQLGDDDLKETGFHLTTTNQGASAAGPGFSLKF

| SMILES | test | setting | remaining binding [%] |
| --- | --- | --- | --- |
| Nc1ncc2c(n1)-c1c([nH]c3ccc(C#CC4CC4)cc13)CCCC2 | binding, competition with immobilised ligand | 1 µM | 93 |
| CCN1CCN(Cc2ccc(C(=O)Nc3ccc(C)c(Oc4ccc5c(c4)CC(=O)N5)c3)cc2C(F)(F)F)CC1 | binding, competition with immobilised ligand | 1 µM | 100 |
| CNC(=O)[C@@H]1CC[C@@H](n2c(-c3ccc4cnccc4c3)nc3ccc(C(=O)NCc4cccc(C(N)=O)c4)cc32)C1 | binding, competition with immobilised ligand | 1 µM | 100 |
| C[C@@H]1CCN(c2nccc(-c3cnn4ncccc34)n2)C1 | binding | 1 µM | 85 |
| O=C(c1ccc(Nc2ncc(Cl)c(-c3ccc(Cl)s3)n2)cc1)N1CCC(N2CCCC2)CC1 | binding, competition with immobilised ligand | 1 µM | 39 |
| CN(C)c1nccc(-c2cnn3ncccc23)n1 | binding | 1 µM | 92 |
| CCC(=O)N[C@H]1CC[C@@H](C(=O)N(C)c2ccc(-c3nc4ccccc4o3)cc2)C1 | cell-free assay, competition with immobilised ligand | 1 µM | 97 |
| COc1cnc(Nc2cccc(S(N)(=O)=O)c2)nc1N1CCN(c2ccccc2)CC1 | binding, competition with immobilised ligand | 1 µM | 93 |
| Cn1cc(Cl)c2c(Oc3c(F)cc(Nc4cc(Cl)nc(N)n4)cc3F)ccnc21 | binding, competition with immobilised ligand | 0.1 µM | 100 |
| CN(C)c1ncc(F)c(-c2cnn3ncccc23)n1 | binding | 1 µM | 97 |
| CSc1cccnc1N1CCN(Cc2nc3ccccc3[nH]2)CC1 | binding, competition with immobilised ligand | 1 µM | 100 |
| O=C(c1ccc(Nc2nccc(-c3cc4ccccc4s3)n2)cc1)N1CCC(N2CCCC2)CC1 | binding, competition with immobilised ligand | 1 µM | 80 |
| Cc1noc([C@H]2C[C@@H](c3ccc(C(F)(F)F)cc3)CN(C(=O)N3CCS(=O)(=O)C3)C2)n1 | binding, competition with immobilised ligand | 1 µM | 100 |
| CN(C)c1nccc(-c2cnc3ncccn23)n1 | binding | 1 µM | 100 |
| O=C(Nc1c[nH]nc1C(=O)NC1CCNCC1)c1cc(F)cc(F)c1 | binding, competition with immobilised ligand | 1 µM | 100 |
| Cc1cnn2ncc(-c3ccnc(N(C)C)n3)c2c1 | binding | 1 µM | 100 |
| Cc1cnc(Nc2ccc(C(=O)N3CCC(N4CCCC4)CC3)cc2)nc1-c1cc2ccccc2s1 | binding, competition with immobilised ligand | 1 µM | 100 |
| O=C(Nc1cccnn1)N1CCC(=Cc2cccc(Oc3ccc(C(F)(F)F)cn3)c2)CC1 | cell-free assay, competition with immobilised ligand | 1 µM | 82 |
| N[C@@H]1CCN(c2nccc(-c3cnn4ncccc34)n2)C1 | binding | 1 µM | 98 |
| CNC(=O)Nc1ccc2c(c1)[C@@]1(CC2)OC(=O)N(CC(=O)N(Cc2ccc(F)cc2)[C@@H](C)C(F)(F)F)C1=O | binding, competition with immobilised ligand | 1 µM | 94 |
| COc1ncc2cc3ccccc3nc2c1C#N | binding, competition with immobilised ligand | 5 µM | 93 |
